ChEMBL document CHEMBL1124515, “3,7-Dideazapurine nucleosides. Synthesis and antitumor activity of 1-deazatubercidin and 2-chloro-2'-deoxy-3,7-dideazaadenosine” (1989)
Activity calls are given as the source filed them. The rule behind the calls is not given here.

Key:
[1] = tested on: HL-60; assay: Compound (1 x 10e-4 M) was evaluated in vitro for its ability to inhibit the growth of the human promyelocytic leukemia HL-60; Inactive until maximum tested concentration of 1xe-4 M; type: functional, cell-based
[2] = organism: Homo sapiens; assay: Compound (1 x 10e-4 M) was evaluated in vitro for its ability to inhibit the growth of the human epidermoid carcinoma KB; Inactive until maximum tested concentration of 1xe-4 M; type: functional
[3] = tested on: L1210; assay: Compound (1 x 10e-4 M) was evaluated in vitro for its ability to inhibit the growth of the murine leukemia L1210; Inactive until maximum tested concentration of 1xe-4 M; type: functional, cell-based; details: Mus musculus
[4] = tested on: P388; assay: Compound (1 x 10e-4 M) was evaluated in vitro for its ability to inhibit the growth of the murine leukemia P388; Inactive until maximum tested concentration of 1xe-4 M; type: functional, cell-based; details: Mus musculus
[5] = organism: Homo sapiens; assay: Compound (1 x 10e-4 M) was evaluated in vitro for its ability to inhibit the growth of the human epidermoid carcinoma KB; type: functional
Outline: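 KB cells in exponential growth, in RPMI-1640 with antibiotics, 3 mM glutamine, 10 mM HEPES and 5% heat-inactivated newborn calf serum. Seeded at 5 × 10³ cells/well and exposed in quadruplicate to compound (DMSO ≤0.5% final), up to a maximum of 1×10^-4 M, for 48 h at 37 °C. [¹²⁵I]-5-iodo-2'-deoxyuridine plus 5-fluoro-2'-deoxyuridine then added for 18 h. Cells trypsin/EDTA-detached, filter-harvested and γ-counted. Inhibition expressed as % of control incorporation.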

Compound: Nc1nc(Cl)cc2c1ccn2[C@@H]1O[C@H](CO)[C@@H](O)[C@H]1O
- ID50 [1]: Inactive until maximum tested concentration of 1xe-4 M
- ID50 [2]: Inactive until maximum tested concentration of 1xe-4 M
- ID50 [3]: Inactive until maximum tested concentration of 1xe-4 M
- ID50 [4]: Inactive until maximum tested concentration of 1xe-4 M

Compound: Nc1ncnc2c1ccn2[C@@H]1O[C@H](CO)[C@@H](O)[C@H]1O
- ID50 [5]: 52 nM

Compound: Nc1nccc2c1ccn2[C@H]1C[C@H](O)[C@@H](CO)O1
- ID50 [1]: Inactive until maximum tested concentration of 1xe-4 M
- ID50 [2]: Inactive until maximum tested concentration of 1xe-4 M
- ID50 [3]: Inactive until maximum tested concentration of 1xe-4 M
- ID50 [4]: Inactive until maximum tested concentration of 1xe-4 M

Compound: Nc1nc(Cl)cc2c1ccn2[C@H]1C[C@H](O)[C@@H](CO)O1
- ID50 [1]: Inactive until maximum tested concentration of 1xe-4 M
- ID50 [2]: Inactive until maximum tested concentration of 1xe-4 M
- ID50 [3]: Inactive until maximum tested concentration of 1xe-4 M
- ID50 [4]: Inactive until maximum tested concentration of 1xe-4 M

Compound: Nc1nccc2c1ccn2[C@@H]1O[C@H](CO)[C@@H](O)[C@H]1O
- ID50 [1]: Inactive until maximum tested concentration of 1xe-4 M
- ID50 [2]: Inactive until maximum tested concentration of 1xe-4 M
- ID50 [3]: Inactive until maximum tested concentration of 1xe-4 M
- ID50 [4]: Inactive until maximum tested concentration of 1xe-4 M
